Experimental data from ChEMBL document CHEMBL1147104, “Neonatal coinfection model of coagulase-negative Staphylococcus (Staphylococcus epidermidis) and Candida albicans: fluconazole prophylaxis enhances survival and growth” (Antimicrob Agents Chemother, 2007).
Calls of active or inactive are those of the source. The rule behind the calls is not given here.

What was measured:
[1] = test system: Rattus norvegicus; test: Increase in growth of neonatal Wistar rat infected with Candida albicans ATCC 32354 assessed as weight gain at 10 mg/kg of body weight/day, ip for 4 days beginning 24 hrs before infection relative to control; assay type: functional, organism-based; parameters: dose 10 mg/kg
In short: (§1)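 In intralipid-immunosuppressed neonatal Wistar pups, littermates were randomized, dosed i.p. daily for 4 days from 24 h pre-infection, and infected s.c. on days 2 and 3 with 2 × 10⁸ CFU C. albicans, with or without 2 × 10⁶ CFU S. epidermidis. Nonedematous weight was recorded daily for 9 days. Slopes of each pup's weight curve were calculated, and group means were compared by one-way ANOVA.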

[2] = test system: Rattus norvegicus; test: Survival of neonatal Wistar rat infected with Candida albicans ATCC 32354 at 10 mg/kg of body weight/day, ip for 4 days beginning 24 hrs before infection; assay type: functional; conditions: route intraperitoneal
In short: (§2)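 Wistar pups aged 1-2 days, kept with dams, were immunosuppressed with 0.2 ml 20% intralipid i.p. (two doses on day 1, one each on days 2 and 3). Drug or placebo was given i.p. daily for 4 days from 24 h before infection. Littermates were randomized and infected s.c. on days 2 and 3 with 2 × 10⁸ CFU C. albicans, alone or with 2 × 10⁶ CFU S. epidermidis. Survival was followed daily for 9 days; groups were compared by Fisher exact test.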

[3] = test system: Rattus norvegicus; test: Survival of neonatal Wistar rat infected with Staphylococcus epidermidis Hay and Candida albicans ATCC 32354 at 10 mg/kg of body weight/day, ip for 4 days beginning 24 hrs before infection; assay type: functional; conditions: route intraperitoneal; in short: as §2
[4] = Serum trough levels in Wistar rat pup at 10 mg/kg of body weight/day, ip after 72 hrs by ELISA; assay type: ADME, organism-based; parameters: dose 10 mg/kg, route intraperitoneal; conditions: read-out: Cmin
In short: (§3)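 Pups received 10 mg/kg/day i.p. for 4 days. Troughs were taken just before the next dose (24, 48, 72 h) and 24 h after the fourth dose (96 h). Blood was collected by cardiac puncture from 12-15 pups per time point, and serum from 3 pups was pooled per sample, giving 4-5 samples. Serum was stored at −70°C and assayed in one batch. The assay was linear from 0.2 to 200 µg/ml.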

[5] = test system: Rattus norvegicus; test: Decrease in mortality of neonatal Wistar rat infected with Candida albicans ATCC 32354 at 10 mg/kg of body weight/day, ip for 4 days beginning 24 hrs before infection; assay type: functional; parameters: scale not given: the % may be the effect or the level left; conditions: route intraperitoneal; in short: as §2
[6] = test system: Staphylococcus epidermidis; test: Inhibition of Staphylococcus epidermidis Hay ATCC 55133 at 1 ug/ml by broth microdilution method; assay type: functional, organism-based
[7] = test system: Rattus norvegicus; test: Increase in growth of neonatal Wistar rat infected with Candida albicans ATCC 32354 and Staphylococcus epidermidis Hay assessed as weight gain at 10 mg/kg of body weight/day, ip for 4 days beginning 24 hrs before infection relative to control; assay type: functional, organism-based; parameters: dose 10 mg/kg; in short: as §1
[8] = Serum trough levels in Wistar rat pup at 10 mg/kg of body weight/day, ip after 24 hrs by ELISA; assay type: ADME, organism-based; parameters: dose 10 mg/kg, route intraperitoneal; conditions: read-out: Cmin; in short: as §3
[9] = Serum trough levels in Wistar rat pup at 10 mg/kg of body weight/day, ip after 48 hrs by ELISA; assay type: ADME, organism-based; parameters: dose 10 mg/kg, route intraperitoneal; conditions: read-out: Cmin; in short: as §3
[10] = Serum trough levels in Wistar rat pup at 10 mg/kg of body weight/day, ip after 96 hrs by ELISA; assay type: ADME, organism-based; parameters: dose 10 mg/kg, route intraperitoneal; conditions: read-out: Cmin; in short: as §3
[11] = test system: Rattus norvegicus; test: Decrease in mortality of neonatal Wistar rat infected with Candida albicans ATCC 32354 and Staphylococcus epidermidis Hay at 10 mg/kg of body weight/day, ip for 4 days beginning 24 hrs before infection; assay type: functional; parameters: scale not given: the % may be the effect or the level left; conditions: route intraperitoneal; in short: as §2
[12] = test system: Candida albicans; test: Inhibition of Candida albicans ATCC 32354 at 1 ug/ml by broth microdilution method; assay type: functional, organism-based
In short: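 CLSI M27-A2 broth microdilution. Inoculum was 1-5 × 10³ CFU/ml in RPMI 1640 buffered with MOPS to pH 7. Twofold drug dilutions from 125 to 0.25 µg/ml were tested at 35°C for 48 h, with visual reads at 24 and 48 h. The MIC was the lowest concentration giving a ≥50% decrease in turbidity. Trailing growth at 48 h was counted as susceptible.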

OC(Cn1cncn1)(Cn1cncn1)c1ccc(F)cc1F [FLUCONAZOLE]
Activity [1]: Active
survival at 10 mg/kg [2]: 85.7%
survival at 10 mg/kg [3]: 75.6%
concentration at 72 h [4]: 1510 ng/mL
Activity [5]: 30%
Activity [6]: inactive
Activity [7]: Active
concentration at 24 h [8]: 1550 ng/mL
concentration at 48 h [9]: 2500 ng/mL
concentration at 96 h [10]: 1030 ng/mL
Activity [11]: 36%
Activity [12]: Active
